Measured values from ChEMBL document CHEMBL2346608, “New annelated thieno[2,3-e][1,2,3]triazolo[1,5-a]pyrimidines, with potent anticancer activity, designed through VLAK protocol” (2013).

Tests used:
Assay type in all cases: functional
[1] = tested on: OVCAR-8; test: Antiproliferative activity against human OVCAR8 cells after 48 hrs by sulforhodamine B assay; conditions: OVCAR-8, 48 h
Summary of the method: (§1)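 Cells grown in RPMI 1640 with 5% FBS and 2 mM L-glutamine, plated at 5000–40,000 cells/well and preincubated 24 h at 37 °C, 5% CO2. Five drug concentrations (10-fold or ½-log dilutions from DMSO stocks) applied for 48 h. TCA-fixed (final 10% adherent, 16% suspension), SRB-stained, A515 read. Growth versus time-zero and control wells gave GI50, TGI, LC50.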

[2] = tested on: OVCAR-4; test: Antiproliferative activity against human OVCAR4 cells after 48 hrs by sulforhodamine B assay; conditions: OVCAR-4, 48 h; summary of the method: as §1
[3] = tested on: NCI-H522; test: Antiproliferative activity against human NCI-H522 cells after 48 hrs by sulforhodamine B assay; conditions: NCI-H522, 48 h; summary of the method: as §1
[4] = tested on: NCI-H460; test: Antiproliferative activity against human NCI-H460 cells after 48 hrs by sulforhodamine B assay; conditions: NCI-H460, 48 h; summary of the method: as §1
[5] = tested on: NCI-H23; test: Antiproliferative activity against human NCI-H23 cells after 48 hrs by sulforhodamine B assay; conditions: NCI-H23, 48 h; summary of the method: as §1
[6] = tested on: NCI-H226; test: Antiproliferative activity against human NCI-H226 cells after 48 hrs by sulforhodamine B assay; conditions: NCI-H226, 48 h; summary of the method: as §1
[7] = tested on: HOP-92; test: Antiproliferative activity against human HOP92 cells after 48 hrs by sulforhodamine B assay; conditions: HOP-92, 48 h; summary of the method: as §1
[8] = tested on: HOP-62; test: Antiproliferative activity against human HOP62 cells after 48 hrs by sulforhodamine B assay; conditions: HOP-62, 48 h; summary of the method: as §1
[9] = tested on: A549; test: Antiproliferative activity against human A549 cells after 48 hrs by sulforhodamine B assay; conditions: A549, 48 h; summary of the method: as §1
[10] = tested on: UACC-257; test: Antiproliferative activity against human UACC257 cells after 48 hrs by sulforhodamine B assay; conditions: UACC-257, 48 h
Summary of the method: (§2)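 Cells in RPMI 1640 with 5% FBS and 2 mM L-glutamine were seeded at 5000–40,000/well according to doubling time and preincubated 24 h at 37 °C in 5% CO2. Time-zero plates were TCA-fixed when drug was added. Five 10-fold or ½-log dilutions from DMSO stocks were added for 48 h. After SRB staining, A515 was read and GI50 derived from [(Ti−Tz)/(C−Tz)]×100 = 50.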

[11] = tested on: SK-MEL-5; test: Antiproliferative activity against human SK-MEL-5 cells after 48 hrs by sulforhodamine B assay; conditions: SK-MEL-5, 48 h; summary of the method: as §1
[12] = tested on: SK-MEL-28; test: Antiproliferative activity against human SK-MEL-28 cells after 48 hrs by sulforhodamine B assay; conditions: SK-MEL-28, 48 h; summary of the method: as §1
[13] = tested on: Malme-3M; test: Antiproliferative activity against human MALME-3M cells after 48 hrs by sulforhodamine B assay; summary of the method: as §1
[14] = tested on: M14; test: Antiproliferative activity against human M14 cells after 48 hrs by sulforhodamine B assay; conditions: M14, 48 h; summary of the method: as §1
[15] = tested on: RPMI-8226; test: Antiproliferative activity against human RPMI8226 cells after 48 hrs by sulforhodamine B assay; conditions: RPMI-8226, 48 h; summary of the method: as §1
[16] = tested on: CCRF-CEM; test: Antiproliferative activity against human CCRF-CEM cells after 48 hrs by sulforhodamine B assay; summary of the method: as §1
[17] = tested on: KM12; test: Antiproliferative activity against human KM12 cells after 48 hrs by sulforhodamine B assay; conditions: KM12, 48 h; summary of the method: as §1
[18] = tested on: HCT-15; test: Antiproliferative activity against human HCT15 cells after 48 hrs by sulforhodamine B assay; conditions: HCT-15, 48 h; summary of the method: as §1
[19] = tested on: HT-29; test: Antiproliferative activity against human HT-29 cells after 48 hrs by sulforhodamine B assay; conditions: HT-29, 48 h; summary of the method: as §1
[20] = Antiproliferative activity against human HCC2998 cells after 48 hrs by sulforhodamine B assay; conditions: HCC 2998, 48 h; summary of the method: as §1
[21] = tested on: SNB-75; test: Antiproliferative activity against human SNB75 cells after 48 hrs by sulforhodamine B assay; conditions: SNB-75, 48 h; summary of the method: as §2
[22] = tested on: SF-268; test: Antiproliferative activity against human SF268 cells after 48 hrs by sulforhodamine B assay; conditions: SF-268, 48 h; summary of the method: as §1
[23] = tested on: MCF7; test: Antiproliferative activity against human MCF7 cells after 48 hrs by sulforhodamine B assay; conditions: MCF7, 48 h; summary of the method: as §1
[24] = Antiproliferative activity against human Hs 578T cells after 48 hrs by sulforhodamine B assay; summary of the method: as §1
[25] = tested on: TK-10; test: Antiproliferative activity against human TK10 cells after 48 hrs by sulforhodamine B assay; conditions: TK-10, 48 h; summary of the method: as §2
[26] = tested on: UO-31; test: Antiproliferative activity against human UO31 cells after 48 hrs by sulforhodamine B assay; conditions: UO-31, 48 h; summary of the method: as §2
[27] = tested on: CAKI-1; test: Antiproliferative activity against human CAKI-1 cells after 48 hrs by sulforhodamine B assay; conditions: CAKI-1, 48 h; summary of the method: as §1
[28] = tested on: RXF 393; test: Antiproliferative activity against human RXF393 cells after 48 hrs by sulforhodamine B assay; conditions: RXF 393, 48 h; summary of the method: as §1
[29] = tested on: 786-0; test: Antiproliferative activity against human 786-0 cells after 48 hrs by sulforhodamine B assay; conditions: 786-0, 48 h; summary of the method: as §1
[30] = read-out: pLC50 (the source's name) (converted)

CN1CCN(CCCn2c(=O)c3sc4ncccc4c3n3nnc(-c4ccccc4)c23)CC1
GI50 [1]: 7.76 µM | LC50 [1]: 30.2 µM | TGI ([1]; read-out: pTGI (converted)): 15.5 µM | GI50 [2]: 7.24 µM | LC50 (concentration killing 50% of cells) [2]: 26.9 µM | TGI ([2]; read-out: pTGI (converted)): 14.1 µM | GI50 [3]: 7.24 µM | LC50 [3]: 28.8 µM | TGI ([3]; read-out: pTGI (converted)): 14.5 µM | GI50 [4]: 6.92 µM | LC50 [4]: 26.9 µM | TGI ([4]; read-out: pTGI (converted)): 13.8 µM | GI50 [5]: 8.13 µM | LC50 [5]: 28.8 µM | TGI ([5]; read-out: pTGI (converted)): 15.5 µM | GI50 [6]: 7.41 µM | LC50 [6]: 31.6 µM | TGI ([6]; read-out: pTGI (converted)): 15.1 µM | GI50 [7]: 5.75 µM | CC50 [7, 30]: 28.8 µM | TGI ([7]; read-out: pTGI (converted)): 12.9 µM | GI50 [8]: 8.13 µM | LC50 [8]: 28.8 µM | TGI ([8]; read-out: pTGI (converted)): 15.5 µM | GI50 [9]: 6.76 µM | LC50 [9]: 28.2 µM | TGI ([9]; read-out: pTGI (converted)): 13.8 µM | GI50 [10]: 2.29 µM | LC50 [10]: 20.4 µM | TGI ([10]; read-out: pTGI (converted)): 7.59 µM | GI50 [11]: 7.24 µM | LC50 [11]: 26.3 µM | TGI ([11]; read-out: pTGI (converted)): 13.8 µM | GI50 [12]: 8.71 µM | LC50 [12]: 28.2 µM | TGI ([12]; read-out: pTGI (converted)): 15.8 µM | GI50 [13]: 9.33 µM | LC50 [13]: 33.9 µM | TGI ([13]; read-out: pTGI (converted)): 17.8 µM | GI50 [14]: 2.14 µM | LC50 [14]: 20.9 µM | TGI ([14]; read-out: pTGI (converted)): 7.41 µM | GI50 [15]: 6.17 µM | CC50 [15, 30]: 40.7 µM | TGI ([15]; read-out: pTGI (converted)): 15.8 µM | GI50 [16]: 1.55 µM | LC50 [16]: 24.5 µM | TGI ([16]; read-out: pTGI (converted)): 5.25 µM | GI50 [17]: 4.27 µM | LC50 [17]: 24.5 µM | TGI ([17]; read-out: pTGI (converted)): 10.7 µM | GI50 [18]: 6.17 µM | LC50 [18]: 28.2 µM | TGI ([18]; read-out: pTGI (converted)): 13.2 µM | GI50 [19]: 2.88 µM | LC50 [19]: 23.4 µM | TGI ([19]; read-out: pTGI (converted)): 9.55 µM | GI50 [20]: 6.76 µM | LC50 [20]: 26.3 µM | TGI ([20]; read-out: pTGI (converted)): 13.5 µM | GI50 [21]: 6.76 µM | LC50 (concentration killing 50% of starting cells) [21]: 25.7 µM | TGI ([21]; read-out: pTGI (converted)): 13.2 µM | GI50 [22]: 6.46 µM | LC50 [22]: 26.9 µM | TGI ([22]; read-out: pTGI (converted)): 13.2 µM | GI50 [23]: 7.76 µM | LC50 [23]: 29.5 µM | TGI ([23]; read-out: pTGI (converted)): 15.1 µM | GI50 [24]: 6.46 µM | LC50 [24]: 39.8 µM | TGI ([24]; read-out: pTGI (converted)): 16.2 µM | GI50 [25]: 6.92 µM | LC50 [25]: 26.9 µM | TGI ([25]; read-out: pTGI (converted)): 13.5 µM | GI50 [26]: 5.13 µM | LC50 [26]: 28.2 µM | TGI ([26]; read-out: pTGI (converted)): 12 µM | GI50 [27]: 6.17 µM | CC50 [27, 30]: 27.5 µM | TGI ([27]; read-out: pTGI (converted)): 12.9 µM | GI50 [28]: 6.31 µM | LC50 [28]: 28.2 µM | TGI ([28]; read-out: pTGI (converted)): 13.5 µM | GI50 [29]: 7.41 µM | CC50 [29, 30]: 28.8 µM | TGI ([29]; read-out: pTGI (converted)): 14.5 µM
